Molecules are shown by their SMILES.

The nature of this data set: Toxicity liver stage against HepG2, at 10uM. The format is cell-based. The arrangement: test concentration 10 uM, cell line HepG2-A16-CD81EGFP. The following applies: human, HepG2-A16-CD81EGFP cells; read-out: INHIBITION
The essentials: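 Uninfected HepG2-A16-CD81EGFP cells, 3 × 10^3 per well, 1536-well, plated on prespotted compound at 10 μM final, parasite-free screening media added to match infected plates; puromycin 10 μM positive, DMSO 0.5% negative; run in parallel with 48 h PbLuc assay at 37 °C, 5% CO2; viability by CellTiter-Glo luminescence, normalized to controls.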
`CN1CCN(C[C@H]2CN3CC[C@H]2C[C@@H]3CNC(=O)c2ccco2)CC1`: the cytotoxicity at 10 µM is -6.35%.
To `COc1ccccc1N1CCN(C(=O)COc2c(C)occc2=O)CC1` belongs -0.426%; to `Cc1ccccc1C(=O)N1CCN(c2ccc(-n3cncn3)nn2)CC1`, 50.8%.
For `CC[C@H]1N(Cc2ccco2)CCC[C@]12CCC(=O)N2C`, the cytotoxicity at 10 µM was 4.23%.
Take `O=C(Nc1cnccn1)[C@@H]1C[C@H]2OCC[C@H]2N(c2ncc(F)cn2)C1`: the cytotoxicity at 10 µM was 8.12%.
To `CC(C)n1cnc2c1C(C(=O)N1CCCC1)N(S(C)(=O)=O)CC2` (configuration not stated) belongs -5.15%.
The value for `CCC(C)N1CCc2c(C(=O)N(C)Cc3ccccn3)nn(C)c2C1` (configuration not stated) was -2.78%.
`CO[C@H]1CN(C(=O)c2ccc3c(c2)OCO3)[C@@H]2COC[C@H]12`: the cytotoxicity at 10 µM was -142%.
To `Cc1oncc1C(=O)N1CCC2(CCN(Cc3cccc(F)c3)C2=O)C1` (configuration not stated) belongs -142%.
The value for `CCOC(=O)CSc1ccc(-c2nc(CC)no2)cn1` was -17.1%; that for `COc1ccc(-c2cc(=O)n3c(n2)CCCCC3)cc1` was -14.1%.
The value for `CCN(CC)C(=O)c1ccn(COc2ccc(F)cc2)n1` was 7.55%; that for `CCn1nc(C)c2nc(C(C)C)nc(N3CCC(O)CC3)c21` was 1.3%; that for `CN(C(=O)c1ccncc1)c1nnc(C2CCOC2)s1` (configuration not stated) was 3.57%.
On to `CCCC(=O)NCCc1nc(N(C)C)ncc1-c1ccncc1`, for which the cytotoxicity at 10 µM was 2.92%.
To `COCCNCc1cc2ccc(C)c(C)c2[nH]c1=O` belongs 5.13%.
To `CN(C)CC(=O)N1CCCC1c1ccccn1` (configuration not stated) belongs 4.38%; to `CC1(C2CCN(CC(N)=O)CC2)CN(Cc2ccccc2)C(=O)O1` (configuration not stated), -23.4%.
Regarding `NC(=O)C1CCN(C(=O)CCn2c(C(F)(F)F)cc3cccnc32)CC1`, the cytotoxicity at 10 µM was -23.7%.
The value for `CN(C)CCN(C)C(=O)c1ccccc1-n1cc(CN(C)C)cn1` was -13.7%; that for `O=C(c1cccnc1)N1CCC(c2nc(O)cc(-c3ccncc3)n2)C1` (configuration not stated) was -20.8%; that for `O=C(Cn1ccnc1)N1C[C@@H]2CC[C@H](Oc3cccc(F)c3)[C@@H]2C1` was -18%.
Turning to `CCn1cc(CN2CCc3nc(-c4ccccn4)nc(O)c3C2)cn1`, the cytotoxicity at 10 µM was -2.25%.
`CNc1ccc(CC2CCCN(C(=O)c3cnco3)C2)nn1` (configuration not stated): the cytotoxicity at 10 µM is -8.55%.
Turning to `Cc1occc1C(=O)NCC(=O)N1CCC(COc2ccccc2)CC1`, the cytotoxicity at 10 µM turned out to be 12.2%.
In the case of `COCCn1cc(C(=O)NCCS(N)(=O)=O)c2ccccc21`, the cytotoxicity at 10 µM is 7.01%.
As for `Cc1nc(C)c(C(C)NCc2c(C(C)C)nn(C)c2N(C)C)s1` (configuration not stated), the cytotoxicity at 10 µM was -8.53%.
To `CC(O)CN1CCN(Cc2coc(-c3ccccc3)n2)CC1` (configuration not stated) belongs -5.93%.
The value for `Cc1cc(C(=O)NCCC(=O)N2CCCc3ccccc32)no1` was 2.29%.
To `COc1cc(CNC(=O)c2cc(S(C)(=O)=O)ccc2C)ccn1` belongs -1.65%; to `Cc1noc(CSc2ccc(C(F)(F)F)cn2)n1`, -12.5%; to `CCN(CC)c1nc2sc(C(=O)NC(C)(C)C(=O)OC)cc2s1`, 3.58%.
Take `Cc1cccc(NC(=O)[C@@H]2CCCN2Cc2nc3ccccc3o2)n1`: the cytotoxicity at 10 µM is -4.61%.
To `COCc1ccc(C(=O)N2CCOCC2c2ccc(C)o2)cc1` (configuration not stated) belongs -5.48%.
`N#Cc1ncn(CCC(=O)Nc2ccc(F)c(F)c2)n1`: the cytotoxicity at 10 µM is -147%.
The value for `CCCc1nc(C)c(C(=O)Nc2cccc(C)n2)s1` was -40.8%.
Take `CCCOc1cc(C)ccc1NC(=O)NCCNC(C)=O`: the cytotoxicity at 10 µM is -6.58%.
To `Cc1ccc(OCCC(=O)NCCCN2CCCC2=O)c(C)c1` belongs -1.08%; to `Cc1ncncc1C(=O)N1CCCN(Cc2cnn(C(C)C)c2)CC1`, 0.814%.
The value for `CCN(CC(=O)NCc1nc(C2CC2)no1)Cc1ccc(Cl)cc1` was -2.29%.
On to `Cn1c(C2CC2)nc2c1CCN(CCc1ccccn1)C2`, for which the cytotoxicity at 10 µM worked out at 4.59%.
The value for `CCc1noc(CC)c1CC(=O)N1CCN(C(=O)C2CCCC2)CC1` was -4.78%; that for `CCOC(C)c1nc(Cn2cc(C)cn2)cs1` (configuration not stated) was 5.52%; that for `O=C(O)CN1CCC(c2ccccc2)CC1` was 1.73%.
The value for `CC(C)OCCSCCn1nc2ccccn2c1=O` was 3.36%.
In the case of `CC(C)N(C)C(=O)CSCc1ccc(S(=O)(=O)N(C)C)o1`, the cytotoxicity at 10 µM came to 19.1%.
To `Cn1ccnc1CNCCNc1ncc(Cl)cc1Cl` belongs 0.321%; to `O=C(c1cccs1)N1CCN(C(=O)c2ncoc2-c2ccco2)CC1`, 3.82%.
To `CCCS(=O)(=O)NCCc1ncc(CC)s1` belongs -1.56%.
Turning to `O=C(NCC1CC2(CO1)CN(c1nncs1)C2)C1CCC1` (configuration not stated), the cytotoxicity at 10 µM is -103%.
To `O=c1[nH]c(-c2ccncc2)ncc1-c1ccnc(NC2CCCCC2)n1` belongs -9.24%; to `CN1CCN(S(=O)(=O)c2ccc(C(=O)N3CC[C@@H](O)C3)cc2)CC1=O`, 2.7%; to `Cc1ccccc1SC1CCN(C(=O)C2CNCC(=O)N2)CC1` (configuration not stated), -3.81%.
The value for `COc1cc(OC)cc(C2CC(=O)Nc3c2nc2n3CCCC2)c1` (configuration not stated) was -3.99%; that for `CC(C)(O)CCc1cccc(C(=O)N2CCC[C@H]2CN2CCCC2)c1` was -1.13%.
The value for `O=C(c1ccc(-n2cnnc2)cc1Cl)N1CCCC(O)(CO)CC1` (configuration not stated) was -3.59%; that for `CN(Cc1ccsc1)C(=O)C1CCC(=O)N(Cc2ccccn2)C1` (configuration not stated) was 0.0228%.
With `CNCC(=O)NC1CC(C)(C)Cc2nc(C(C)(C)C)ncc21` (configuration not stated), the cytotoxicity at 10 µM came out at 10.2%.
The value for `O=C(CCN1CCOCC1)NC1CCCN(CC2CCCCC2)C1` (configuration not stated) was 1.64%.
Turning to `Cc1nn(C)c2nc(NC(C)c3nnn[nH]3)sc12` (configuration not stated), the cytotoxicity at 10 µM was -0.909%.
For the compound `COc1cccc(OC)c1-c1c[nH]c(C)n1`, the cytotoxicity at 10 µM is -1.57%.
On to `COCc1nc(CNC2CSCCSC2)no1`, for which the cytotoxicity at 10 µM was found to be 8.33%.
To `Cc1nc(NCCSc2cnn[nH]2)c2c(C)noc2n1` belongs -3.21%.
On to `O[C@@]1(CNCC2(Cn3cccn3)CC2)CCCN2CCCC[C@@H]21`, for which the cytotoxicity at 10 µM was determined as 4.13%.
To `CCCC(=O)N1CCCC(Cn2cc(-c3ccc(F)cc3)nn2)C1` (configuration not stated) belongs 7.88%; to `CN(CC1CCCCO1)S(=O)(=O)c1cccc(C(=O)N2CCOCC2)c1` (configuration not stated), -12.4%.
`COc1cccc2c(=O)n(Cc3nc(C)cc(O)n3)cnc12`: the cytotoxicity at 10 µM came out at 9.49%.
To `CSCCC(=O)N[C@H]1CC[C@H](Nc2nccc(-c3ccncc3)n2)C1` belongs -0.664%; to `Cc1ccc2nc(C3CCCN3C(=O)c3cc(=O)[nH]c(=O)[nH]3)[nH]c2c1` (configuration not stated), 18.7%.
To `c1ccc(CCCN2CCCC(Nc3cnc4ccccc4n3)C2)cc1` (configuration not stated) belongs 1.34%; to `CCNC(=O)N1CCCC(C(=O)c2cccc(OC(C)C)c2)C1` (configuration not stated), 8.62%.
To `CCCN(Cc1cccnc1)Cc1ccc(C2CCCCO2)o1` (configuration not stated) belongs 1.97%.
`O=C(CCc1cc(O)no1)N1CCCC(COc2ccc(F)cc2)C1` (configuration not stated): the cytotoxicity at 10 µM is 2.47%.
As to `CC(C)c1ncc(CN2C[C@@H](CN3CCC(CO)CC3)[C@@H](CO)C2)cn1`, the cytotoxicity at 10 µM was found to be 20%.
Regarding `CCC(=O)N1CC[C@@H](c2ccc3ccccc3c2)[C@H](O)C1`, the cytotoxicity at 10 µM was -11.4%.
With `NC(=O)C1CCCN(C(=O)c2ccn(-c3ccc(F)cc3)n2)C1` (configuration not stated), the cytotoxicity at 10 µM is -3.63%.
The value for `CC(C)c1nnc2n1CCN(C(=O)Cc1csc(C(C)(C)C)n1)C2` was -4.54%; that for `CCc1ncc2c(n1)CN(Cc1cccc(OCC(N)=O)c1)CC2` was -7.42%; that for `Cn1cc(C2CCCN2C(=O)CCCOc2ccc(F)cc2)cn1` (configuration not stated) was -17.8%.
As to `COc1ccc(C(=O)N(C)Cc2ncc(C)c(OC)c2C)c(OC)c1`, the cytotoxicity at 10 µM was -4.28%.
The value for `COc1c(C2CCCN2Cc2cc(C)no2)c(C)nn1C` (configuration not stated) was -7.25%; that for `COc1ccccc1C(O)CNC(=O)NCc1cccnc1OC` (configuration not stated) was -4.48%; that for `OC(CN1CCOCC1)c1ccc(OC(F)(F)F)cc1` (configuration not stated) was -9.36%.
To `Cc1cc(CN2CCN(C(C)c3nc(C4CC4)no3)CC2)no1` (configuration not stated) belongs 1.35%.
On to `CCN(Cc1cccc(Cl)c1)Cc1nc2c(cnn2C)c(=O)[nH]1`, for which the cytotoxicity at 10 µM was 1.01%.
To `CNS(=O)(=O)c1ccc(CNC(=O)NCC2CCCO2)cc1` (configuration not stated) belongs 7.12%; to `CCN(CC)C1CCN(C(=O)c2cc3cc(C)cc(C)c3nc2C)CC1`, 0.199%; to `COc1ccc(C[C@H]2CNCC[C@H]2OC)cc1`, 1.76%.
To `COc1c(CNC2CCCOc3ccc(F)cc32)c(C(C)C)nn1C` (configuration not stated) belongs -5.83%; to `Cc1ccc2c(n1)N(C)CCN(C(=O)NC1CC1)C2`, 1.36%.
The value for `O=C(C1CCC2(CCN(CC3CC3)CC2)O1)N1CCCC1` (configuration not stated) was 1.58%; that for `Cc1cccc(CN2CCC3(CC2)CC(Oc2cccnc2)C3)n1` was 12.7%.
As for `Cc1cccc(CN2C[C@@H]3CN(C(=O)c4cnoc4C)C[C@@H]3C2=O)n1`, the cytotoxicity at 10 µM worked out at 5.71%.
The value for `CCOC(=O)c1sc2ccsc2c1CN` was -1.86%.
Regarding `O=C1[C@H]2CN(C3CCOCC3)C[C@H]2CN1Cc1cccc(F)c1`, the cytotoxicity at 10 µM is -117%.
The value for `CC(C)N1CCc2[nH]nc(C(=O)N3CCN(C)CC3)c2C1` was -3.75%; that for `NCC1CCC(C(NC(=O)CC2CCCC2)c2ccccn2)CC1` (configuration not stated) was -14.6%.

The values above are taken from ChEMBL document CHEMBL4513216, “Probing the Open Global Health Chemical Diversity Library for Multistage-Active Starting Points for Next-Generation Antimalarials” (ACS Infect Dis, 2020).
